Test results from ChEMBL document CHEMBL2021854, “2-Aminopyrimidine based 4-aminoquinoline anti-plasmodial agents. Synthesis, biological activity, structure-activity relationship and mode of action studies” (Eur J Med Chem, 2012).
Converted amounts (≈) assume the structure as drawn.

Tested on: Feline infectious peritonitis virus
Assay: Antiviral activity against FIPV infected in cat CRFK cells assessed as inhibition of virus-induced cytopathic effect after 4 days by colorimetric formazan-based MTS assay
Type: functional, cell-based
Settings: Alphacoronavirus 1, CRFK, 96 h

With `N[C@H]1C(C(=O)O)=CC=C[C@@H]1O` as the compound, how does the EC50 read?
The EC50 was 8.1 µg/mL (≈ 52.2 µM).

With `CC(=O)N[C@H]1[C@@H](OP(=O)(O)OP(=O)(O)OC[C@H]2O[C@@H](n3ccc(=O)[nH]c3=O)[C@H](O)[C@@H]2O)O[C@H](CO)[C@@H](O)[C@@H]1O[C@@](C)(OP(=O)(O)O)C(=O)O` as the compound, how does the EC50 read?
Its EC50 is 1.5 µg/mL (≈ 1.93 µM).

Tested on: Coxsackievirus B4
Assay: Antiviral activity against Coxsackie virus B4 infected in african green monkey Vero cells assessed as inhibition of virus-induced cytopathogenicity after 4 days
Type: functional, organism-based
Settings: Enterovirus B, 96 h
Method in brief: (§1)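 Confluent HEL, Vero or HeLa monolayers were inoculated with 100 CCID50 of virus in the presence of varying concentrations of compound. Cytopathicity was scored when it reached completion in untreated, virus-infected control cultures.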

Which EC50 does the source give for `Nc1ncnc2c1ncn2C[C@H](O)CO` [(S)-DHPA] here?
Its EC50 is over 250 µM.

Tested on: not listed separately
Assay: Cytotoxicity against african green monkey Vero cells assessed as minimum compound concentration required to causes microscopically detectable alteration of normal cell morphology
Type: cell-based
Settings: chlorocebus sabaeus
Method in brief: (§2)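 Confluent, non-proliferating cell cultures were exposed to the compounds. The endpoint was the minimum concentration producing a microscopically detectable alteration of normal cell morphology.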

Which MCC does the source give for `Nc1ncnc2c1ncn2C[C@H](O)CO` [(S)-DHPA] here?
Its MCC is over 250 µM.

Tested on: Mammalian orthoreovirus 1
Assay: Antiviral activity against Reovirus-1 infected in african green monkey Vero cells assessed as inhibition of virus-induced cytopathogenicity after 4 days
Type: functional, organism-based
Settings: Mammalian orthoreovirus 1, Vero, 96 h
Method in brief: as §1

With `Nc1ncnc2c1ncn2C[C@H](O)CO` [(S)-DHPA] as the compound, how does the EC50 read?
Its EC50 is 250 µM.

Tested on: Vesicular stomatitis virus
Assay: Antiviral activity against Vesicular stomatitis virus infected in HeLa cells assessed as inhibition of virus-induced cytopathogenicity after 4 days
Type: functional, organism-based
Settings: 96 h
Method in brief: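 Confluent HEL or HeLa monolayers infected with 100 CCID50 of virus in the presence of varying compound concentrations.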

For `Nc1ncnc2c1ncn2C[C@H](O)CO` [(S)-DHPA], which EC50 is on record?
The EC50 was 22 µM.

Tested on: Coxsackievirus B4
Assay: Antiviral activity against Coxsackie virus B4 infected in human HeLa cells assessed as inhibition of virus-induced cytopathogenicity after 4 days
Type: functional, organism-based
Settings: Enterovirus B, 96 h
Method in brief: as §1

Which EC50 does the source give for `Nc1ncnc2c1ncn2C[C@H](O)CO` [(S)-DHPA] here?
The EC50 was 29 µM.

Tested on: Human respirovirus 3
Assay: Antiviral activity against Parainfluenza-3 virus infected in african green monkey Vero cells assessed as inhibition of virus-induced cytopathogenicity after 4 days
Type: functional, organism-based
Settings: Human respirovirus 3, Vero, 96 h
Method in brief: as §1

For `Nc1ncnc2c1ncn2C[C@H](O)CO` [(S)-DHPA], which EC50 is on record?
The EC50 was over 250 µM.

Tested on: Felid alphaherpesvirus 1
Assay: Antiviral activity against Feline herpesvirus infected in cat CRFK cells assessed as inhibition of virus-induced cytopathic effect after 4 days by colorimetric formazan-based MTS assay
Type: functional, organism-based
Settings: Felid alphaherpesvirus 1, CRFK, 96 h

With `N[C@H]1C(C(=O)O)=CC=C[C@@H]1O` as the compound, how does the EC50 read?
The EC50 was 5.2 µg/mL (≈ 33.5 µM).

Which EC50 does the source give for `CC(=O)N[C@H]1[C@@H](OP(=O)(O)OP(=O)(O)OC[C@H]2O[C@@H](n3ccc(=O)[nH]c3=O)[C@H](O)[C@@H]2O)O[C@H](CO)[C@@H](O)[C@@H]1O[C@@](C)(OP(=O)(O)O)C(=O)O` here?
The EC50 was 0.8 µg/mL (≈ 1.03 µM).

Tested on: not listed separately
Assay: Cytotoxicity against human HeLa cells assessed as minimum compound concentration required to causes microscopically detectable alteration of normal cell morphology
Type: cell-based
Settings: not given
Method in brief: as §2

For `Nc1ncnc2c1ncn2C[C@H](O)CO` [(S)-DHPA], which MCC is on record?
Its MCC is over 250 µM.

Tested on: Sindbis virus
Assay: Antiviral activity against Sindbis virus infected in african green monkey Vero cells assessed as inhibition of virus-induced cytopathogenicity after 4 days
Type: functional, organism-based
Settings: 96 h
Method in brief: as §1

For `Nc1ncnc2c1ncn2C[C@H](O)CO` [(S)-DHPA], which EC50 is on record?
Its EC50 is over 250 µM.

Tested on: not listed separately
Assay: Cytotoxicity against cat CRFK cells assessed as cell viability by colorimetric formazan-based MTS assay
Parameters: species or system Felis catus
Settings: CRFK cells

With `N[C@H]1C(C(=O)O)=CC=C[C@@H]1O` as the compound, how does the CC50 read?
Its CC50 is over 100 µg/mL.

For `CC(=O)N[C@H]1[C@@H](OP(=O)(O)OP(=O)(O)OC[C@H]2O[C@@H](n3ccc(=O)[nH]c3=O)[C@H](O)[C@@H]2O)O[C@H](CO)[C@@H](O)[C@@H]1O[C@@](C)(OP(=O)(O)O)C(=O)O`, which CC50 is on record?
Its CC50 is 15.8 µg/mL (≈ 20.4 µM).

Tested on: Punta Toro virus
Assay: Antiviral activity against Punta Toro virus infected in african green monkey Vero cells assessed as inhibition of virus-induced cytopathogenicity after 4 days
Type: functional, organism-based
Settings: 96 h
Method in brief: as §1

Which EC50 does the source give for `Nc1ncnc2c1ncn2C[C@H](O)CO` [(S)-DHPA] here?
The EC50 was over 250 µM.

Tested on: Respiratory syncytial virus
Assay: Antiviral activity against Respiratory syncytial virus infected in human HeLa cells assessed as inhibition of virus-induced cytopathogenicity after 4 days
Type: functional, organism-based
Settings: 96 h
Method in brief: as §1

With `Nc1ncnc2c1ncn2C[C@H](O)CO` [(S)-DHPA] as the compound, how does the EC50 read?
Its EC50 is 6 µM.
